Assays:
Rattus norvegicus [1] = assay: Inhibition of mast cell degranulation was assessed in female albino rats at a dose of 45 umol/kg iv; type: functional
Rattus norvegicus [2] = assay: Rat PCA Test(50% inhibition of spot areas)in the female albino rats after (ip) administration in 10% aqueous acacia gum; value ranges from 24-51; type: functional; details: read-out: ID50 (the source's name)
Procedure, shortened: (§1)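 Female albino rats (200–250 g) received intradermal ventral injections of rat anti-egg-albumin antiserum; donors were raised with egg albumin im plus H. pertussis ip, and serum was taken at 12 days. 24 h later, compound was given ip in 10% acacia gum (10 mL/kg), 10 rats/group. Challenge 30 min later was iv 0.3% egg albumin plus 1% Evans blue. Blued areas were measured 30 min after challenge.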

Cavia porcellus = assay: Antibronchospatic activity determined by histamine stimulated bronchospasm inhibition in guinea pigs after(i.v.) administration; type: functional, Bronchiole
Procedure, shortened: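 Guinea pigs, Konzett–Rössler preparation. Bronchospasm was induced with histamine. Compound was given iv (1 mL/kg) 1 min before the agonist, dissolved in saline or saline with slight excess HCl or CH3SO3H (pH 3.5–4). Three doses were tested in duplicate, chosen to give 20–90% inhibition. ID75 was read graphically from log dose–response curves.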

[3] = In vivo toxic effect was determined in mouse after oral administration with 10% aqueous acacia gum; value ranges from 2.50-3.50; type: toxicity, organism-based
Procedure, shortened: (§2)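 Female albino mice, 20-30 g. Compound given orally as solution or suspension in 10% aqueous acacia gum, 10 animals per dose. Deaths recorded over 7 days.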

Rattus norvegicus [4] = assay: Rat PCA Test(50% inhibition of spot areas)in the female albino rats after oral administration in 10% aqueous acacia gum; value ranges from 13-117; type: functional; details: read-out: ID50 (the source's name)
Procedure, shortened: (§3)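 Female rats (200-250 g) were passively sensitized by ventral intradermal anti-egg-albumin antiserum. This was raised in rats by intramuscular 1% egg albumin plus ip H. pertussis vaccine, with serum taken at 12 days. After 24 h, groups of 10 were dosed orally with compound or vehicle (10 mL/kg). At 60 min, iv challenge used 0.3% egg albumin with 1% Evans blue. Blued areas were measured after 30 min.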

[5] = In vivo toxic effect was determined in mouse after intraperitoneal administration with 10% aqueous acacia gum; value ranges from 1-1.40; type: toxicity, organism-based; details: ip
Procedure, shortened: (§4)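 Female albino mice (20-30 g), 10 animals per dose, dosed intraperitoneally with compound in solution or suspension; compounds tested as salts unless noted. Mortality was recorded over 7 days.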

[6] = In vivo toxic effect was determined in mouse after intraperitoneal administration with 10% aqueous acacia gum; value ranges from 0.85-1.18; type: toxicity, organism-based; details: ip; procedure, shortened: as §4
[7] = In vivo toxic effect was determined in mouse after oral administration with 10% aqueous acacia gum; value ranges from 0.68-1.24; type: toxicity, organism-based; procedure, shortened: as §2
Rattus norvegicus [8] = assay: Rat PCA Test(50% inhibition of spot areas)in the female albino rats after (ip) administration in 10% aqueous acacia gum; value ranges from 114-198; type: functional; details: read-out: ID50 (the source's name); procedure, shortened: as §1
[9] = In vivo toxic effect was determined in mouse after intraperitoneal administration with 10% aqueous acacia gum; value ranges from 0.29-0.60; type: toxicity, organism-based; details: ip; procedure, shortened: as §4
[10] = In vivo toxic effect was determined in mouse after oral administration with 10% aqueous acacia gum; value ranges from 0.86-1.66; type: toxicity, organism-based; procedure, shortened: as §2
Rattus norvegicus [11] = assay: Rat PCA Test(50% inhibition of spot areas)in the female albino rats after (ip) administration in 10% aqueous acacia gum; value ranges from 25-150; type: functional; details: read-out: ID50 (the source's name); procedure, shortened: as §1
[12] = In vivo toxic effect was determined in mouse after oral administration with 10% aqueous acacia gum; value ranges from 0.84-1.62; type: toxicity, organism-based; procedure, shortened: as §2
Rattus norvegicus [13] = assay: Rat PCA Test(50% inhibition of spot areas)in the female albino rats after (ip) administration in 10% aqueous acacia gum; type: functional; details: read-out: ID50 (the source's name); procedure, shortened: as §1
[14] = In vivo toxic effect was determined in mouse after intraperitoneal administration with 10% aqueous acacia gum; value ranges from 0.43-0.73; type: toxicity, organism-based; details: ip; procedure, shortened: as §4
[15] = In vivo toxic effect was determined in mouse after intraperitoneal administration with 10% aqueous acacia gum; value ranges from 5.14-9.14; type: toxicity, organism-based; details: ip; procedure, shortened: as §4
[16] = In vivo toxic effect was determined in mouse after oral administration with 10% aqueous acacia gum; value ranges from 3.02-4.51; type: toxicity, organism-based; procedure, shortened: as §2
[17] = In vivo toxic effect was determined in mouse after intraperitoneal administration with 10% aqueous acacia gum; value ranges from 1.41-3.07; type: toxicity, organism-based; details: ip; procedure, shortened: as §4
[18] = In vivo toxic effect was determined in mouse after intraperitoneal administration with 10% aqueous acacia gum; value ranges from 3.67-6.20; type: toxicity, organism-based; details: ip; procedure, shortened: as §4
Rattus norvegicus [19] = assay: Rat PCA Test(50% inhibition of spot areas)in the female albino rats after (ip) administration in 10% aqueous acacia gum; value ranges from 328-1350; type: functional; details: read-out: ID50 (the source's name); procedure, shortened: as §1
[20] = In vivo toxic effect was determined in mouse after intraperitoneal administration with 10% aqueous acacia gum; value ranges from 0.40-1.72; type: toxicity, organism-based; details: ip; procedure, shortened: as §4
[21] = In vivo toxic effect was determined in mouse after oral administration with 10% aqueous acacia gum; value ranges from 0.67-1.21; type: toxicity, organism-based; procedure, shortened: as §2
[22] = In vivo toxicity in mouse after oral administration with 10% aqueous acacia gum; type: organism-based; procedure, shortened: as §2
Rattus norvegicus [23] = assay: Rat PCA Test(50% inhibition of spot areas)in the female albino rats after (ip) administration in 10% aqueous acacia gum; value ranges from 57-105; type: functional; details: read-out: ID50 (the source's name); procedure, shortened: as §1
Rattus norvegicus [24] = assay: Rat PCA Test(50% inhibition of spot areas)in the female albino rats after oral administration in 10% aqueous acacia gum; type: functional; details: read-out: ID50 (the source's name); procedure, shortened: as §3
[25] = In vivo toxic effect was determined in mouse after intraperitoneal administration with 10% aqueous acacia gum; value ranges from 1.73-3.04; type: toxicity, organism-based; details: ip; procedure, shortened: as §4
Rattus norvegicus [26] = assay: Inhibition of mast cell degranulation was assessed in female albino rats at a dose of 29 umol/kg iv; type: functional
Mus musculus = assay: In vivo toxic effect was determined in mouse after intraperitoneal administration with 10% aqueous acacia gum; NA means poorly absorbed; type: toxicity, organism-based; details: ip; procedure, shortened: as §4
Rattus norvegicus [27] = assay: Rat PCA Test(50% inhibition of spot areas)in the female albino rats after (ip) administration in 10% aqueous acacia gum; value ranges from 20-94; type: functional; details: read-out: ID50 (the source's name); procedure, shortened: as §1
[28] = In vivo toxic effect was determined in mouse after oral administration with 10% aqueous acacia gum; value ranges from 1.35-1.88; type: toxicity, organism-based; procedure, shortened: as §2
[29] = In vivo toxic effect was determined in mouse after intraperitoneal administration with 10% aqueous acacia gum; value ranges from 0.72-1.40; type: toxicity, organism-based; details: ip; procedure, shortened: as §4
Rattus norvegicus [30] = assay: Rat PCA Test(50% inhibition of spot areas)in the female albino rats after (ip) administration in 10% aqueous acacia gum; value ranges from 22-195; type: functional; details: read-out: ID50 (the source's name); procedure, shortened: as §1
Rattus norvegicus [31] = assay: Rat PCA Test(50% inhibition of spot areas)in the female albino rats after (ip) administration in 10% aqueous acacia gum;Value ranges from (81-186); type: functional; details: read-out: ID50 (the source's name)
Procedure, shortened: (§5)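 Antiserum came from female rats given 1% egg albumin in 0.9% NaCl intramuscularly plus Haemophilus pertussis vaccine (2 × 10^10 organisms) intraperitoneally, and was collected 12 days later. Recipient rats (200-250 g) got it intradermally at a ventral site. After 24 h, groups of 10 received vehicle or compound ip. At 30 min they were challenged iv with 0.3% egg albumin plus 1% Evans blue. Blued skin areas were measured 30 min later.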

[32] = In vivo toxic effect was determined in mouse after intraperitoneal administration with 10% aqueous acacia gum; value ranges from 0.72-1.13; type: toxicity, organism-based; details: ip; procedure, shortened: as §4
Rattus norvegicus [33] = assay: Rat PCA Test(50% inhibition of spot areas)in the female albino rats after ip administration in 10% aqueous acacia gum; type: functional; details: read-out: ID50 (the source's name); procedure, shortened: as §5
[34] = In vivo toxic effect was determined in mouse after intraperitoneal administration with 10% aqueous acacia gum; value ranges from 0.63-1.05; type: toxicity, organism-based; details: ip; procedure, shortened: as §4
[35] = In vivo toxic effect was determined in mouse after oral administration with 10% aqueous acacia gum; value ranges from 1.79-2.41; type: toxicity, organism-based; procedure, shortened: as §2
[36] = In vivo toxic effect was determined in mouse after intraperitoneal administration with 10% aqueous acacia gum; value ranges from 0.96-10.62; type: toxicity, organism-based; details: ip; procedure, shortened: as §4
Rattus norvegicus [37] = assay: Inhibition of mast cell degranulation was assessed in female albino rats at a dose of 61 umol/kg iv; type: functional
[38] = In vivo toxic effect was determined in mouse after intraperitoneal administration with 10% aqueous acacia gum; value ranges from 0.29-0.42; type: toxicity, organism-based; details: ip; procedure, shortened: as §4
[39] = In vivo toxic effect was determined in mouse after oral administration with 10% aqueous acacia gum; value ranges from 0.50-0.68; type: toxicity, organism-based
Rattus norvegicus [40] = assay: Inhibition of mast cell degranulation was assessed in female albino rats at a dose of 2 umol/kg iv; type: functional
Rattus norvegicus [41] = assay: Rat PCA Test(50% inhibition of spot areas)in the female albino rats after oral administration in 10% aqueous acacia gum; value ranges from 1.7-2.4; type: functional; details: read-out: ID50 (the source's name); procedure, shortened: as §3

## CC1CN(c2ccccn2)CCN1CCC(=O)Nc1ccc(N)cc1.Cl (centres undefined)
Rattus norvegicus [1]
  inhibition in vivo at 45 µmol/kg: 14%
Rattus norvegicus [2]
  ED50: 35 µmol/kg
Cavia porcellus
  ID75: 0.59 µM/kg
[3]
  LD50: 2970 µmol/kg
Rattus norvegicus [4]
  ED50: 92 µmol/kg
[5]
  LD50: 1190 µmol/kg

## Cl.Nc1cccc(NC(=O)CCN2CCN(c3ccccn3)CC2)c1
[6]
  LD50: 900 µmol/kg
[7]
  LD50: 850 µmol/kg
Rattus norvegicus [8]
  ED50: 148 µmol/kg
Cavia porcellus
  ID75: 0.61 µM/kg

## CC1CN(c2ccccn2)CCN1CCC(=O)Nc1ccc([N+](=O)[O-])cc1.Cl.Cl (centres undefined)
[9]
  LD50: 420 µmol/kg
[10]
  LD50: 1200 µmol/kg
Rattus norvegicus [11]
  ED50: 61 µmol/kg

## Cl.Cl.O=C(CCN1CCN(c2ccccn2)CC1)Nc1cccc(C(F)(F)F)c1
[12]
  LD50: 1170 µmol/kg
Rattus norvegicus [13]
  ED50: > 55 µmol/kg
Cavia porcellus
  ID75: 0.65 µM/kg
[14]
  LD50: 560 µmol/kg

## CCOC(=O)CC(C)N1CCN(c2ccccn2)CC1.Cl.Cl (centres undefined)
[15]
  LD50: 6850 µmol/kg
Rattus norvegicus [13]
  ED50: > 857 µmol/kg
Cavia porcellus
  ID75: 4.14 µM/kg

## Cl.Cl.O=C(CCN1CCN(c2ccccn2)CC1)Nc1ccccc1[N+](=O)[O-]
[16]
  LD50: 3700 µmol/kg
Rattus norvegicus [13]
  ED50: > 230 µmol/kg
[17]
  LD50: 2080 µmol/kg
Cavia porcellus
  ID75: 0.58 µM/kg

## CCOC(=O)CCN1CCN(c2ccccn2)CC1.Cl.Cl
[18]
  LD50: 5080 µmol/kg
Rattus norvegicus [19]
  ED50: 665 µmol/kg
Cavia porcellus
  ID75: 7.03 µM/kg

## Cl.Cl.O=C(CCN1CCN(c2ccccn2)CC1)Nc1ccc([N+](=O)[O-])cc1
Cavia porcellus
  ID75: 0.94 µM/kg
[20]
  LD50: 470 µmol/kg
[21]
  LD50: 810 µmol/kg

## CC(=O)c1ccccc1NC(=O)CCN1CCN(c2ccccn2)CC1.Cl.Cl
Cavia porcellus
  ID75: 0.89 µM/kg
[22]
  LD50: > 6910 µmol/kg
Rattus norvegicus [23]
  ED50: 77 µmol/kg
Rattus norvegicus [24]
  ED50: > 230 µmol/kg
[25]
  LD50: 2300 µmol/kg
Rattus norvegicus [26]
  inhibition in vivo at 29 µmol/kg: 0%

## Br.CC(=O)c1ccc(NC(=O)CCN2CCN(c3ccc(Br)cn3)CC2)cc1
Mus musculus
  LD50: Not Active
Rattus norvegicus [27]
  ED50: 43 µmol/kg
[22]
  LD50: > 7000 µmol/kg
Rattus norvegicus [24]
  ED50: > 230 µmol/kg

## Cc1ccccc1NC(=O)CCN1CCN(c2ccccn2)CC1
[28]
  LD50: 1580 µmol/kg
[29]
  LD50: 1010 µmol/kg
Cavia porcellus
  ID75: 0.47 µM/kg
Rattus norvegicus [30]
  ED50: 65 µmol/kg
Rattus norvegicus [24]
  ED50: > 96 µmol/kg

## Cc1cccc(C)c1NC(=O)CN1CCN(c2ccccn2)CC1
Rattus norvegicus [31]
  ED50: 123 µmol/kg
[32]
  LD50: 900 µmol/kg
Cavia porcellus
  ID75: >24 µM/kg

## Cc1c(C)c(C(=O)NCCN2CCN(c3ccccn3)CC2)c(C)c(C)c1N
Rattus norvegicus [33]
  ED50: > 236 µmol/kg
[34]
  LD50: 710 µmol/kg
Cavia porcellus
  ID75: 8.39 µM/kg

## Nc1ccccc1NC(=O)CCN1CCN(c2ccccn2)CC1
[35]
  LD50: 2080 µmol/kg
[36]
  LD50: 3200 µmol/kg
Rattus norvegicus [37]
  inhibition in vivo at 61 µmol/kg: 26%

## CN1CCC(=C2c3ccccc3CC(=O)c3sccc32)CC1 [KETOTIFEN]
[38]
  LD50: 350 µmol/kg
[39]
  LD50: 580 µmol/kg
Cavia porcellus
  ID75: 0.0015 µM/kg
Rattus norvegicus [40]
  inhibition in vivo at 2 µmol/kg: 22%
Rattus norvegicus [41]
  ED50: 2 µmol/kg
